Substitutions are numbered along the chain they refer to.
Experiments:
[1] = test system: native GlyRs in cultured spinal neurons; assay: Whole-cell patch-clamp of Gly-activated current; format: cell-based, rat; conditions: vs vehicle
Procedure, shortened: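 Spinal cords from postnatal day 0 rats, papain-dissociated (20 U/ml, 37°C, 40 min). Plated at 300,000 cells/ml on poly-d-lysine in MEM/10% FBS, cultured ≥10 d, washed 30 min in external solution. Whole-cell, −60 mV, 20–22°C.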

[2] = biological target: T1, S296A mutant human α1 GlyR (Homo sapiens, UniProt P23415, S324A); assay: cell-based; format: cell-based; conditions: for effect of S296A mutation on cannabinoid-induced potentiation of IGly: cannabinoid 1 μM, EC2 Gly (10 μM), vs wild-type α1
T1 sequence (P23415 29-457 S324A): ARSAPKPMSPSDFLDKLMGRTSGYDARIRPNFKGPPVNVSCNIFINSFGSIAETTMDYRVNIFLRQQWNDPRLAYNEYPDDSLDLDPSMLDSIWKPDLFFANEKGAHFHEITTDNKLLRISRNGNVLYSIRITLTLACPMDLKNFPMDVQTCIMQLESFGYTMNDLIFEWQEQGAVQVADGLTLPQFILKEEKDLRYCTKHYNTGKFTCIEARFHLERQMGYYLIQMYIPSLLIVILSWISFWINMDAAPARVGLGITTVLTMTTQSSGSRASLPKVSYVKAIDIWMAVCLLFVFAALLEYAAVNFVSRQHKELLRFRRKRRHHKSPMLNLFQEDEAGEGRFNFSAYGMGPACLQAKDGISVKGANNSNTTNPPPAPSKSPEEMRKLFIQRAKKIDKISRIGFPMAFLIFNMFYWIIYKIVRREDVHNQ

rat α2 GlyR = biological target: T2, rat α2 GlyR (Rattus norvegicus, UniProt P22771); assay: Whole-cell patch-clamp of IGly in HEK-293 cells expressing α2 GlyRs; format: cell-based; conditions: read-out: EC50 for Gly (concentration-response curve); α2 subunit
T2 sequence (P22771 28-452): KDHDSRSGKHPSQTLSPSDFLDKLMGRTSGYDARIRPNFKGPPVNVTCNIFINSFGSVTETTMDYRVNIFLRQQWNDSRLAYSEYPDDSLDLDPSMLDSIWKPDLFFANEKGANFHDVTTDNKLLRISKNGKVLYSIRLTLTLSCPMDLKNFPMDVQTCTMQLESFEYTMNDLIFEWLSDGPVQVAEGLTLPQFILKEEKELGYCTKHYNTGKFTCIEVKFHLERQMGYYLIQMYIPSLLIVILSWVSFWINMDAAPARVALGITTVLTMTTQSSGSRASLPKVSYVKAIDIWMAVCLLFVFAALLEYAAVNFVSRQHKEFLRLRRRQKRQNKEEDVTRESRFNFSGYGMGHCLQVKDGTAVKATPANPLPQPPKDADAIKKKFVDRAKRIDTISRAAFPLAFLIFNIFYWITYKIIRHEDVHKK

rat α3 GlyR = biological target: T3, rat α3 GlyR (Rattus norvegicus, UniProt P24524); assay: Whole-cell patch-clamp of IGly in HEK-293 cells expressing α3 GlyRs; format: cell-based; conditions: read-out: EC50 for Gly (concentration-response curve); α3 subunit
T3 sequence (P24524 34-464): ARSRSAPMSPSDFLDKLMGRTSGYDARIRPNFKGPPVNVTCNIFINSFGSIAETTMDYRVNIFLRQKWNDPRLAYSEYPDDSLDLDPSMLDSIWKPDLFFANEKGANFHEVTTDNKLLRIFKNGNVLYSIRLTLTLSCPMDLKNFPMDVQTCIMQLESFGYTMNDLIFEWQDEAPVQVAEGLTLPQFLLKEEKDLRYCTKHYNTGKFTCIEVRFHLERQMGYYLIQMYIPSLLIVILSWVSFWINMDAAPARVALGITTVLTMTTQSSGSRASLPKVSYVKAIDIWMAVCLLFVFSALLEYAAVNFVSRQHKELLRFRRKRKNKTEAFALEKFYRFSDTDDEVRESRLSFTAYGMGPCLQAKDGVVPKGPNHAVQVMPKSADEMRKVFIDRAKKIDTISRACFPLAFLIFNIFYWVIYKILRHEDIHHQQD

human α1 GlyR = biological target: T4, human α1 GlyR (Homo sapiens, UniProt P23415); assay: cell-based; format: cell-based; conditions: for efficacy in potentiating IGly relative to AEA: concentration-response, α1 subunit (Fig. 5B)
T4 sequence (P23415 29-457): T1 sequence (P23415 29-457 S324A) with A296S

[3] = 3 μM coapplied, apparently competitive, parallel rightward shift
[4] = HEK293, read-out: inhibition of IGly

Cc1c(C(=O)NN2CCCCC2)nn(-c2ccc(Cl)cc2Cl)c1-c1ccc(I)cc1 [AM251]
effect of antagonist on AEA-induced potentiation of IGly ([1]; antagonist 1 μM): did not significantly alter

SR144528
effect of antagonist on AEA-induced potentiation of IGly ([1]; antagonist 1 μM): did not significantly alter

CCCCCCC(C)(C)c1cc(O)c2c(c1)OC(C)(C)[C@@H]1CC=C(CO)C[C@@H]21 [HU210]
effect of S296A mutation on cannabinoid-induced potentiation of IGly [2]: significantly reduced

NCC(=O)O [Gly, glycine]
EC50 (rat α2 GlyR): 128 ± 10 µM
EC50 (rat α3 GlyR): 354 ± 29 µM
maximal current density (MCD) [2]: 906 ± 147 pA/pF
maximal current density (MCD) (human α1 GlyR): 912 ± 153 pA/pF

Oc1cc2c(cc1O)CN(C(=S)NCCc1ccc(Cl)cc1)CCC2 [capsazepine]
effect of antagonist on AEA-induced potentiation of IGly ([1]; antagonist 2 μM): did not significantly alter

C=C(C)[C@@H]1CCC(C)=C[C@H]1c1c(O)cc(CCCCC)cc1O [CBD, cannabidiol]
effect of S296A mutation on cannabinoid-induced potentiation of IGly [2]: significantly reduced

Desoxyanandamide [Desoxy-AEA]
effect on AEA-induced potentiation of IGly (human α1 GlyR; [3]): inhibited
effect on THC-induced potentiation of IGly (human α1 GlyR; [3]): inhibited
efficacy in potentiating IGly relative to AEA (human α1 GlyR): reduced efficacy

O=C1C[C@@H]2OCC=C3CN4CC[C@]56c7ccccc7N1[C@H]5[C@H]2[C@H]3C[C@H]46 [strychnine]
inhibition at 0.1 µM [2, 4]: 81 ± 13%
inhibition at 0.1 µM (human α1 GlyR; [4]): 78 ± 9%

CCCCCc1cc(O)c2c(c1)OC(C)(C)[C@@H]1CCC(C)=C[C@@H]21 [THC, Δ^9-tetrahydrocannabinol]
effect of S296A mutation on cannabinoid-induced potentiation of IGly [2]: significantly reduced

CCCCCC=CCC=CCC=CCC=CCCCC(=O)NCC [Dehydroxyl-AEA, Dehydroxylanandamide]
efficacy in potentiating IGly relative to AEA (human α1 GlyR): reduced efficacy

From article PMC3334839 (The Journal of Neuroscience, 2012)
